Test results reported in ChEMBL document CHEMBL3351359, “Design and synthesis of novel 2,4-diaryl-5H-indeno[1,2-b]pyridine derivatives, and their evaluation of topoisomerase inhibitory activity and cytotoxicity” (Bioorg Med Chem, 2015).

Experiments:
[1] = target: T1, DNA topoisomerase 1 (Homo sapiens) (UniProt P11387); assay: Inhibition of human recombinant topoisomerase-1 assessed as conversion of super-coiled plasmid DNA pBR322 to relaxed DNA at 100 uM after 30 mins by ethidium bromide staining-based agarose gel electrophoresis (reference value: 45.2%)
T1 sequence (whole entry): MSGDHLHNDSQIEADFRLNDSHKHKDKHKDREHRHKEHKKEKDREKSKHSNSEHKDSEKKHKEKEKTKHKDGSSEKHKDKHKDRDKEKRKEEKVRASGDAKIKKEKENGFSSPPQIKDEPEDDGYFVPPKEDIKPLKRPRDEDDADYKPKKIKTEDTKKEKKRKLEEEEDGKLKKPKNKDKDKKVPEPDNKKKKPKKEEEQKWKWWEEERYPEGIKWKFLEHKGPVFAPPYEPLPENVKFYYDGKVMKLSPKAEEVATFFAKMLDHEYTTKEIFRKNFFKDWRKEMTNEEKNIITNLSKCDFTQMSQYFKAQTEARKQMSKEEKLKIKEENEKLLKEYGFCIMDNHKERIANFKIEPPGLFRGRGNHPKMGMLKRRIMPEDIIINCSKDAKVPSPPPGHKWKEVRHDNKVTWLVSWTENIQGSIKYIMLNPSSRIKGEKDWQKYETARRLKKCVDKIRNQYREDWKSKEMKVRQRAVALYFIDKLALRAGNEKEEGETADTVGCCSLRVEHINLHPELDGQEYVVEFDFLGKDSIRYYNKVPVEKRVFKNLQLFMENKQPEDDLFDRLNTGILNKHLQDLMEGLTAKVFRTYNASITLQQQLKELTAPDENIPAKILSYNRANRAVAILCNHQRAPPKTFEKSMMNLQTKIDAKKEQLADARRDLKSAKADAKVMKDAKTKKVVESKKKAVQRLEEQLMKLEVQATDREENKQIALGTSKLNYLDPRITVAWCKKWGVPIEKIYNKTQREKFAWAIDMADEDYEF
Procedure, shortened: (§1)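 Relaxation of supercoiled pBR322 (100 ng) by 0.4 units recombinant human topo I, with or without compound (20 mM DMSO stocks), for 30 min at 37 °C. Buffer: 10 mM Tris-HCl pH 7.9, 150 mM NaCl, 0.1% BSA, 1 mM spermidine, 5% glycerol. Stopped with sarcosyl. Run on 1% agarose in TAE at 15 V for 7 h, stained with ethidium bromide, bands quantified under UV.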

[2] = target: DNA topoisomerase 2-alpha (Homo sapiens) (UniProt P11388); assay: Inhibition of human recombinant topoisomerase-2 alpha assessed as conversion of super-coiled plasmid DNA pBR322 to relaxed DNA at 20 uM after 30 mins by ethidium bromide staining-based agarose gel electrophoresis (reference value: 20.2%)
Sequence of DNA topoisomerase 2-alpha (Homo sapiens) (P11388 whole entry): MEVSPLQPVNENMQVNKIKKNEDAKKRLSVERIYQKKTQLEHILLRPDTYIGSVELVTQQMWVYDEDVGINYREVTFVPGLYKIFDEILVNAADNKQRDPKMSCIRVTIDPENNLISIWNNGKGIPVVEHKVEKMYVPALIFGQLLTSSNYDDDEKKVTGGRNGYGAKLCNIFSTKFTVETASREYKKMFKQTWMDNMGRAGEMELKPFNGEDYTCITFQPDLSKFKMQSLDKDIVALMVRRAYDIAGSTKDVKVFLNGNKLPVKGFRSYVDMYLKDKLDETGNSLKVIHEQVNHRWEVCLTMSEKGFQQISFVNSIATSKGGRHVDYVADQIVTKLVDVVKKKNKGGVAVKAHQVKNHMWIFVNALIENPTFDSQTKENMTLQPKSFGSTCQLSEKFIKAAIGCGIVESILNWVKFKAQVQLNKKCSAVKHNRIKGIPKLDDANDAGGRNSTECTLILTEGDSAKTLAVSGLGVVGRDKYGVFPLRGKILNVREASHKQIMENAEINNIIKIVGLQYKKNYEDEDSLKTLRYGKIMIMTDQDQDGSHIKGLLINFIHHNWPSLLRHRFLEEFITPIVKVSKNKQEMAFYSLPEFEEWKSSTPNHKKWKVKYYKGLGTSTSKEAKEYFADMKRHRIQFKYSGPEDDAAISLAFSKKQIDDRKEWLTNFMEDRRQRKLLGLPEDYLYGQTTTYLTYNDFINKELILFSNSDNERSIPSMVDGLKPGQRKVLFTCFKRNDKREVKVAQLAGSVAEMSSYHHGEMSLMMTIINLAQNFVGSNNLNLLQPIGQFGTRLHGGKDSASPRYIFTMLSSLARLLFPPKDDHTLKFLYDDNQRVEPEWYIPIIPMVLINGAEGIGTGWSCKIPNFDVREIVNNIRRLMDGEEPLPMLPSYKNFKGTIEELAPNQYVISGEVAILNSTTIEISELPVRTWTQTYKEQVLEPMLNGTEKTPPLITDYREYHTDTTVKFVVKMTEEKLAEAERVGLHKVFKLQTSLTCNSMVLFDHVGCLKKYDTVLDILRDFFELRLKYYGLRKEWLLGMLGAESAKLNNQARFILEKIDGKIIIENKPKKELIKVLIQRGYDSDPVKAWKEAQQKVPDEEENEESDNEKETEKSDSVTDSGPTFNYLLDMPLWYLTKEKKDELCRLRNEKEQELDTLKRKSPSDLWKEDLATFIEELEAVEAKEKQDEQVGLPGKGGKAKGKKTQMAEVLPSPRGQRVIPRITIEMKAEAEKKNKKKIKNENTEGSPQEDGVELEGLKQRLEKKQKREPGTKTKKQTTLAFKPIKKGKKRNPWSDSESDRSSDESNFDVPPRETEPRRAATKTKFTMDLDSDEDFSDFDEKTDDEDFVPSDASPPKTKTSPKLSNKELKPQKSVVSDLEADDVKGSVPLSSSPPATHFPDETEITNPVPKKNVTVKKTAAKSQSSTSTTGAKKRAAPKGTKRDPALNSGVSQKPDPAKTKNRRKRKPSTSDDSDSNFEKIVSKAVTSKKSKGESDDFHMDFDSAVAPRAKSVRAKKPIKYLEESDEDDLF
Procedure, shortened: (§2)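 Supercoiled pBR322 (200 ng) incubated with 1 unit human topo IIα, with or without compound, for 30 min at 30 °C. Buffer: 10 mM Tris-HCl pH 7.9, 50 mM NaCl, 5 mM MgCl2, 1 mM EDTA, 1 mM ATP, 15 μg/mL BSA. Stopped with EDTA. Run on 1% agarose in TAE at 25 V for 4 h, stained with ethidium bromide, supercoiled DNA quantified under UV.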

[3] = test system: DU-145; assay: Cytotoxicity against human DU145 cells after 2 days by CCK-8 assay; format: functional, cell-based; conditions: DU-145, 48 h
Procedure, shortened: (§3)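 Cells seeded at 2~4 × 10^4 per well, grown overnight in medium with 10% FBS at 37 °C, 5% CO2. On day 2, after 4 h FBS starvation, medium replaced with medium containing graded compound concentrations. On day 4, CCK-8 added for 4 h, then absorbance read at 450 nm. IC50 from four-parameter logistic fit. Mean ± S.D. of three experiments, each run in triplicate.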

[4] = target: T1, DNA topoisomerase 1 (Homo sapiens); assay: Inhibition of human recombinant topoisomerase-1 assessed as conversion of super-coiled plasmid DNA pBR322 to relaxed DNA at 20 uM after 30 mins by ethidium bromide staining-based agarose gel electrophoresis (reference value: 25.9%); procedure, shortened: as §1
[5] = target: DNA topoisomerase 2-alpha (Homo sapiens) (UniProt P11388); assay: Inhibition of human recombinant topoisomerase-2 alpha assessed as conversion of super-coiled plasmid DNA pBR322 to relaxed DNA at 100 uM after 30 mins by ethidium bromide staining-based agarose gel electrophoresis relative to etoposide
[6] = target: T1, DNA topoisomerase 1 (Homo sapiens); assay: Inhibition of human recombinant topoisomerase-1 assessed as conversion of super-coiled plasmid DNA pBR322 to relaxed DNA at 100 uM after 30 mins by ethidium bromide staining-based agarose gel electrophoresis relative to camptothecin
[7] = test system: MCF7; assay: Cytotoxicity against human MCF7 cells after 2 days by CCK-8 assay; format: functional, cell-based; conditions: MCF7, 48 h; procedure, shortened: as §3
[8] = target: DNA topoisomerase 2-alpha (Homo sapiens) (UniProt P11388); assay: Inhibition of human recombinant topoisomerase-2 alpha assessed as conversion of super-coiled plasmid DNA pBR322 to relaxed DNA at 100 uM after 30 mins by ethidium bromide staining-based agarose gel electrophoresis (reference value: 32.4%); procedure, shortened: as §2
[9] = test system: HeLa; assay: Cytotoxicity against human HeLa cells after 2 days by CCK-8 assay; format: functional, cell-based; conditions: 48 h; procedure, shortened: as §3
[10] = Cytotoxicity against human HCT15 cells after 2 days by CCK-8 assay; format: functional, cell-based; conditions: HCT-15, 48 h; procedure, shortened: as §3
[11] = target: DNA topoisomerase 2-alpha (Homo sapiens) (UniProt P11388); assay: Inhibition of human recombinant topoisomerase-2 alpha assessed as conversion of super-coiled plasmid DNA pBR322 to relaxed DNA at 100 uM after 30 mins by ethidium bromide staining-based agarose gel electrophoresis (reference value: 87.8%); procedure, shortened: as §2
[12] = target: T1, DNA topoisomerase 1 (Homo sapiens); assay: Inhibition of human recombinant topoisomerase-1 assessed as conversion of super-coiled plasmid DNA pBR322 to relaxed DNA at 100 uM after 30 mins by ethidium bromide staining-based agarose gel electrophoresis (reference value: 62.9%); procedure, shortened: as §1
[13] = target: T1, DNA topoisomerase 1 (Homo sapiens); assay: Inhibition of human recombinant topoisomerase-1 assessed as conversion of super-coiled plasmid DNA pBR322 to relaxed DNA at 20 uM after 30 mins by ethidium bromide staining-based agarose gel electrophoresis (reference value: 19.6%); procedure, shortened: as §1
[14] = target: DNA topoisomerase 2-alpha (Homo sapiens) (UniProt P11388); assay: Inhibition of human recombinant topoisomerase-2 alpha assessed as conversion of super-coiled plasmid DNA pBR322 to relaxed DNA at 20 uM after 30 mins by ethidium bromide staining-based agarose gel electrophoresis (reference value: 46.7%); procedure, shortened: as §2

inhibition [1] [%]	inhibition [2] [%]	inhibition [4] [%]	Ratio [5]	Ratio [6]	inhibition [8] [%]	inhibition [11] [%]	inhibition [12] [%]	inhibition [13] [%]	inhibition [14] [%]	SMILES	IC50 [3] [µM]	IC50 [7] [µM]	IC50 [9] [µM]	IC50 [10] [µM]
76.3	14.6	3.9	1.25	1.69	40.5					c1coc(-c2cc(-c3cccs3)nc3c2Cc2ccccc2-3)c1	6.71	4.11	3.2	37.7
38.2	15	6.4	1.38	0.85	44.6					c1coc(-c2cc(-c3ccco3)c3c(n2)-c2ccccc2C3)c1	20.6	5.4	8.14	> 50
			1.14	0.83		100	52.5	1.5	0	c1coc(-c2cc(-c3ccoc3)c3c(n2)-c2ccccc2C3)c1	> 50	> 50		20.2
			1.14	0.65		100	40.7	0.5	100	c1ccc(-c2cc(-c3ccco3)nc3c2Cc2ccccc2-3)nc1	> 50	3.08	4.13	8.5
41.3		5.7	0.58	0.91	18.7					c1ccc(-c2cc(-c3ccco3)nc3c2Cc2ccccc2-3)cc1	7.74	> 50	5.22	16.6
			1.14	1.45		100	90.9	2.9	0	c1ccc2c(c1)Cc1c(-c3ccsc3)cc(-c3ccsc3)nc1-2	> 50	> 50		16.4
